{"source": "paper PMC10810238", "about": "(Arabian journal of chemistry, 2023)", "key": {"[1]": {"test_system": "P. falciparum NF54 strain", "test": "In vitro antiplasmodial screening, 3H-hypoxanthine incorporation assay", "format": "cell-based, Plasmodium falciparum", "details": "for Selectivity Index: L6 IC50 / Pf IC50", "summary_of_the_method": "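P. falciparum NF54 erythrocytic stages were grown in human A+ red cells (2.5% haematocrit, 0.3% parasitaemia) in hypoxanthine-free RPMI 1640 with HEPES, NaHCO₃, neomycin and Albumax. Test compound was stocked in DMSO at 10 mg/ml and diluted in medium to […]. Plates ran 48 h at 37 °C under 4% CO₂/3% O₂/93% N₂, then 0.5 µCi ³H-hypoxanthine was added for 24 h. Cells were harvested for scintillation counting. IC50 came from sigmoidal curves by linear regression, with chloroquine as standard.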"}, "[2]": {"test": "In vitro cytotoxicity with L-6 cells", "format": "cell-based", "details": "rat, L-6 cells (rat skeletal myoblasts)"}, "[3]": {"test_system": "Plasmodium berghei NK 65 strain", "test": "Peter's four-day suppressive test", "format": "in vivo, Plasmodium berghei in Swiss albino mice", "details": "for % Parasitemia: mean ± SEM"}, "[4]": {"test_system": "Plasmodium berghei NK 65 strain", "test": "Mean Survival Time", "format": "in vivo, Plasmodium berghei in Swiss albino mice", "summary_of_the_method": "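Peters' 4-day suppressive design: male and female Swiss albino mice (14–31 g) were inoculated with P. berghei NK 65 and randomised into five groups. Test compound in vehicle (100, 200 or 400 mg/kg) was given orally once daily on days 0–4, first dose 2 h after inoculation. Chloroquine at 100 mg/kg was the positive control and vehicle alone the negative control. Mortality was recorded for 30 days from inoculation.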"}, "In vivo acute toxicity": {"test": "In vivo acute toxicity", "design": "species or system Swiss albino mice", "summary_of_the_method": "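Male and female Swiss albino mice, 6–8 weeks old, were dosed per OECD guidance. Each group got one oral dose of test compound (100, 200, 400, 2000 or 5000 mg/kg) in 10% DMSO/10% Tween 80/80% water; a vehicle group served as control. Intoxication signs and mortality were watched for the first 30 min, then over 14 d. Mice were weighed on the first and final day (final day 14 d for the three lower doses, 7 d for the two higher). LD50 was the geometric mean of the least lethal dose and the highest non-lethal dose (Lorke). Kidney and liver were examined by histology, with paired t-test statistics.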"}, "[5]": {"test_system": "P. falciparum NF 54 strain", "details": "ref Miglianico et al., 2023; cited from earlier work"}, "[6]": {"details": "Plasmodium falciparum, NF54, read-out: Antiplasmodial (Pf) IC50, NF54 strain, erythrocytic stages"}, "[7]": {"details": "100 mg/kg oral daily Days 0-4, Day 4 blood"}, "[8]": {"details": "100 mg/kg oral daily Days 0-4, monitored 30 days, (+) = animals survived"}, "[9]": {"details": "read-out: Antiplasmodial (Pf) IC50, NF54 strain, erythrocytic stages"}}, "note": "Where “and” joins values, the source holds several entries; their conditions need not be identical. Equal values may be shown once. Read-outs that look alike come from different tables or passages of the source."}
{"smiles": "CCN(CC)CCCC(C)Nc1ccnc2cc(Cl)ccc12", "note": "(stereo not shown) [Chloroquine, chloroquine, reference compound]", "values": [{"measurement": "Selectivity Index", "setting": "[1]", "result": 33069.00}, {"measurement": "IC50", "setting": "[1]; [6]", "result": 2, "unit": "nM"}, {"measurement": "IC50 at 72 h", "setting": "[2]", "result": 66100, "unit": "nM"}, {"measurement": "% Suppression ± SEM", "setting": "[3]; 100 mg/kg oral daily Days 0-4", "result": "81.71 ± 1.82", "unit": "%"}, {"measurement": "% Parasitemia", "setting": "[3]; [7]", "result": "2.4 ± 0.08", "unit": "%"}, {"measurement": "% Suppression ± SEM", "setting": "[3]; 100 mg/kg oral daily Days 0-4, listed as standard drug", "result": 81.71, "unit": "%"}, {"measurement": "MST", "setting": "[4]; [8]", "result": "30 (+) days"}]}
{"smiles": "N=C(NO)c1ccc(C(=O)NO)cc1", "note": "[Compound 1c, N-Hydroxy-4-(N-hydroxycarbamimidoyl)benzamide]", "values": [{"measurement": "Selectivity Index", "setting": "[1]", "result": 27.04}, {"measurement": "IC50", "setting": "[1]; [6]", "result": 405, "unit": "nM"}, {"measurement": "IC50 at 72 h", "setting": "[2]", "result": 11000, "unit": "nM"}]}
{"smiles": "Cl.N=C(N)c1ccc(C(=O)NO)cc1", "note": "[Compound 1d, 4-Carbamimidoyl-N-hydroxybenzamide Hydrochloride]", "values": [{"measurement": "Selectivity Index", "setting": "[1]", "result": 98.72}, {"measurement": "IC50", "setting": "[1]; [6]", "result": "< 200", "unit": "nM"}, {"measurement": "IC50", "setting": "[1]; [9]", "result": 199, "unit": "nM"}, {"measurement": "IC50 at 72 h", "setting": "[2]", "result": 19600, "unit": "nM"}]}
{"smiles": "N=C(NO)c1ccc(NC(=S)NOCc2ccccc2)cc1", "note": "[Compound 2b, 4-(3-(Benzyloxy)thioureido)-N-hydroxybenzimidamide]", "values": [{"measurement": "Selectivity Index", "setting": "[1]", "result": 7.59}, {"measurement": "IC50", "setting": "[1]; [6]", "result": 2400, "unit": "nM"}, {"measurement": "IC50 at 72 h", "setting": "[2]", "result": 18200, "unit": "nM"}]}
{"smiles": "Nc1ccc(C(=O)NO)cc1", "note": "[Compound 3b, 4-Aminobenzenecarbohydroxamic acid]", "values": [{"measurement": "Selectivity Index", "setting": "[1]", "result": 44.92}, {"measurement": "IC50", "setting": "[1]; [6]", "result": "< 200", "unit": "nM"}, {"measurement": "IC50", "setting": "[1]; [9]", "result": 147, "unit": "nM"}, {"measurement": "IC50 at 72 h", "setting": "[2]", "result": 6600, "unit": "nM"}, {"measurement": "Mortality D0", "setting": "In vivo acute toxicity; 100 mg/kg bdw oral, 4 mice", "result": 0}, {"measurement": "Mortality D1", "setting": "In vivo acute toxicity; 100 mg/kg bdw oral, 4 mice", "result": 0}, {"measurement": "Mortality D5", "setting": "In vivo acute toxicity; 100 mg/kg bdw oral, 4 mice", "result": 1}, {"measurement": "Mortality D7", "setting": "In vivo acute toxicity; 100 mg/kg bdw oral, 4 mice", "result": 0}, {"measurement": "Mortality D14", "setting": "In vivo acute toxicity; 100 mg/kg bdw oral, 4 mice", "result": 0}, {"measurement": "Liver histology", "setting": "In vivo acute toxicity; 100 mg/kg, 200 mg/kg and 400 mg/kg, mice", "result": "mild to moderate vacuolar degeneration of hepatocytes"}, {"measurement": "Kidney histology", "setting": "In vivo acute toxicity; 100 mg/kg, mice", "result": "Kidney tubular degeneration"}, {"measurement": "% Mortality", "setting": "In vivo acute toxicity; 200 mg/kg bdw oral, 4 mice", "result": 0, "unit": "%"}, {"measurement": "Mortality D0", "setting": "In vivo acute toxicity; 200 mg/kg bdw oral, 4 mice", "result": 0}, {"measurement": "Mortality D1", "setting": "In vivo acute toxicity; 200 mg/kg bdw oral, 4 mice", "result": 0}, {"measurement": "Mortality D5", "setting": "In vivo acute toxicity; 200 mg/kg bdw oral, 4 mice", "result": 0}, {"measurement": "Mortality D7", "setting": "In vivo acute toxicity; 200 mg/kg bdw oral, 4 mice", "result": 0}, {"measurement": "Mortality D14", "setting": "In vivo acute toxicity; 200 mg/kg bdw oral, 4 mice", "result": 0}, {"measurement": "Mortality D0", "setting": "In vivo acute toxicity; 400 mg/kg bdw oral, 4 mice", "result": 0}, {"measurement": "Mortality D1", "setting": "In vivo acute toxicity; 400 mg/kg bdw oral, 4 mice", "result": 1}, {"measurement": "Mortality D5", "setting": "In vivo acute toxicity; 400 mg/kg bdw oral, 4 mice", "result": 0}, {"measurement": "Mortality D7", "setting": "In vivo acute toxicity; 400 mg/kg bdw oral, 4 mice", "result": 0}, {"measurement": "Mortality D14", "setting": "In vivo acute toxicity; 400 mg/kg bdw oral, 4 mice", "result": 0}, {"measurement": "Kidney histology", "setting": "In vivo acute toxicity; 400 mg/kg, mice", "result": "Severe congestion and edema"}, {"measurement": "% Mortality", "setting": "In vivo acute toxicity; 2,000 mg/kg bdw oral, 4 mice", "result": 0, "unit": "%"}, {"measurement": "Mortality D0", "setting": "In vivo acute toxicity; 2,000 mg/kg bdw oral, 4 mice", "result": 0}, {"measurement": "Mortality D1", "setting": "In vivo acute toxicity; 2,000 mg/kg bdw oral, 4 mice", "result": 0}, {"measurement": "Mortality D5", "setting": "In vivo acute toxicity; 2,000 mg/kg bdw oral, 4 mice", "result": 0}, {"measurement": "Mortality D7", "setting": "In vivo acute toxicity; 2,000 mg/kg bdw oral, 4 mice", "result": 0}, {"measurement": "Mortality D14", "setting": "In vivo acute toxicity; 2,000 mg/kg bdw oral, 4 mice", "result": 0}, {"measurement": "Kidney histology", "setting": "In vivo acute toxicity; 2000 mg/kg, mice", "result": "no lesions"}, {"measurement": "% Mortality", "setting": "In vivo acute toxicity; 5,000 mg/kg bdw oral, 1 mouse", "result": 0, "unit": "%"}, {"measurement": "Mortality D0", "setting": "In vivo acute toxicity; 5,000 mg/kg bdw oral, 1 mouse", "result": 0}, {"measurement": "Mortality D1", "setting": "In vivo acute toxicity; 5,000 mg/kg bdw oral, 1 mouse", "result": 0}, {"measurement": "Mortality D5", "setting": "In vivo acute toxicity; 5,000 mg/kg bdw oral, 1 mouse", "result": 0}, {"measurement": "Mortality D7", "setting": "In vivo acute toxicity; 5,000 mg/kg bdw oral, 1 mouse", "result": 0}, {"measurement": "Mortality D14", "setting": "In vivo acute toxicity; 5,000 mg/kg bdw oral, 1 mouse", "result": 0}, {"measurement": "Toxicity at the highest concentration limit", "setting": "In vivo acute toxicity; 5000 mg/kg, single oral dose, mice", "result": "no toxicity"}, {"measurement": "Body weight change", "setting": "In vivo acute toxicity; with increase in concentration of compound, acute toxicity study, mice", "result": "gained additional weight"}, {"measurement": "% Suppression ± SEM", "setting": "[3]; 100 mg/kg oral daily Days 0-4", "result": "51.99 ± 10.38", "unit": "%"}, {"measurement": "% Parasitemia", "setting": "[3]; [7]", "result": "6.25 ± 0.95", "unit": "%"}, {"measurement": "% Suppression ± SEM", "setting": "[3]; 200 mg/kg oral daily Days 0-4", "result": "78.55 ± 13.35", "unit": "%"}, {"measurement": "% Parasitemia", "setting": "[3]; 200 mg/kg oral daily Days 0-4, Day 4 blood", "result": "2.95 ± 1.95", "unit": "%"}, {"measurement": "% Suppression ± SEM", "setting": "[3]; 400 mg/kg oral daily Days 0-4", "result": "80.53% and 80.53 ± 3.26%"}, {"measurement": "% Parasitemia", "setting": "[3]; 400 mg/kg oral daily Days 0-4, Day 4 blood", "result": "2.6 ± 0.6", "unit": "%"}, {"measurement": "MST", "setting": "[4]; [8]", "result": 24, "unit": "days"}, {"measurement": "MST", "setting": "[4]; 200 mg/kg oral daily Days 0-4, monitored 30 days", "result": 29.5, "unit": "days"}, {"measurement": "MST", "setting": "[4]; 400 mg/kg oral daily Days 0-4, monitored 30 days, (+) = animals survived", "result": "30 (+) days"}]}
{"smiles": "COc1cc([C@@H]2c3cc4c(cc3[C@H](O)[C@H]3COC(=O)[C@H]23)OCO4)cc(OC)c1OC", "note": "[Podophyllotoxin, reference compound]", "values": [{"measurement": "IC50 at 72 h", "setting": "[2]", "result": 2, "unit": "nM"}]}
{"smiles": "CCc1nc(N)nc(N)c1-c1ccc(Cl)cc1", "note": "[Pyrimethamine]", "values": [{"measurement": "IC50", "setting": "[5]", "result": 17, "unit": "nM"}]}
{"smiles": "CC1(C)N=C(N)N=C(N)N1c1ccc(Cl)cc1", "note": "[cycloguanil]", "values": [{"measurement": "IC50", "setting": "[5]", "result": 4.5, "unit": "nM"}]}
